From ChEMBL document CHEMBL4311965, “Antimicrobial activity of amphipathic α,α-disubstituted β-amino amide derivatives against ESBL - CARBA producing multi-resistant bacteria; effect of halogenation, lipophilicity and cationic character” (Eur J Med Chem, 2019)
Values after ≈ are worked out from the molar mass of the structure shown.

How the values were obtained:
[1] = test system: Escherichia coli; assay: Antibacterial activity against Escherichia coli ATCC 25922 cultured in MHB medium assessed as no bacterial growth incubated at 37 degC for 24 hrs by microdilution susceptibility test; assay type: functional; settings: ATCC 25922, 24 h
Method in brief: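 Broth microdilution per CLSI M07-A9 with modifications. Inoculum about 2.5–3 x 10⁴ cells/mL in Mueller-Hinton broth, mixed 1:1 with test derivative. DMSO stocks diluted in double-distilled water, final DMSO <1%. Incubation 24 h at 37 °C (20 °C for C. glutamicum). Growth and sterility controls included; oxytetracycline reference.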

[2] = test system: Staphylococcus aureus; assay: Antibacterial activity against multidrug-resistant Staphylococcus aureus NCTC 10442 cultured in MHB medium assessed as reduction in bacterial growth incubated for 24 hrs by microdilution susceptibility test; assay type: functional; settings: NCTC 10442, 24 h
Method in brief: (§1)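 Broth microdilution per CLSI M07-A9 (modified). Working solutions made from concentrated DMSO stocks kept at r.t., diluted in double-distilled water, final DMSO <1%. Inoculum 1–1.2 x 10⁶ cells/mL in Mueller-Hinton broth, mixed 1:1 with compound. 37 °C, 24 h, four parallels. Read as OD₆₀₀. Where precipitation left residual OD, the point of major OD decrease was taken as the inhibitory concentration.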

[3] = test system: Escherichia coli; assay: Antibacterial activity against multidrug-resistant Escherichia coli 50639799 producing Verona integron encoded metallo beta-lactamse-29 cultured in MHB medium assessed as reduction in bacterial growth incubated for 24 hrs by microdilution susceptibility test; assay type: functional; settings: Escherichia coli, 50639799, 24 h; method in brief: as §1
[4] = test system: Klebsiella pneumoniae; assay: Antibacterial activity against multidrug-resistant Klebsiella pneumoniae 50667959 producing Verona integron encoded metallo beta-lactamse-1 cultured in MHB medium assessed as reduction in bacterial growth incubated for 24 hrs by microdilution susceptibility test; assay type: functional; settings: Klebsiella pneumoniae, 50667959, 24 h; method in brief: as §1
[5] = test system: Acinetobacter baumannii; assay: Antibacterial activity against multidrug-resistant Acinetobacter baumannii K47-42 producing oxcillinase-23 cultured in MHB medium assessed as reduction in bacterial growth incubated for 24 hrs by microdilution susceptibility test; assay type: functional; settings: K47-42, 24 h; method in brief: as §1
[6] = test system: Staphylococcus aureus; assay: Antibacterial activity against multidrug-resistant Staphylococcus aureus 85/2082 cultured in MHB medium assessed as reduction in bacterial growth incubated for 24 hrs by microdilution susceptibility test; assay type: functional; settings: 85/2082, 24 h; method in brief: as §1
[7] = test system: Staphylococcus aureus; assay: Antibacterial activity against multidrug-resistant Staphylococcus aureus N315 cultured in MHB medium assessed as reduction in bacterial growth incubated for 24 hrs by microdilution susceptibility test; assay type: functional; settings: N315, 24 h; method in brief: as §1
[8] = test system: Acinetobacter baumannii; assay: Antibacterial activity against multidrug-resistant Acinetobacter baumannii K63-58 producing oxcillinase-23 cultured in MHB medium assessed as reduction in bacterial growth incubated for 24 hrs by microdilution susceptibility test; assay type: functional; settings: K63-58, 24 h; method in brief: as §1
[9] = test system: Klebsiella pneumoniae; assay: Antibacterial activity against multidrug-resistant Klebsiella pneumoniae K66-45 producing New Delhi metallo-beta-lactamase-1 cultured in MHB medium assessed as reduction in bacterial growth incubated for 24 hrs by microdilution susceptibility test; assay type: functional; settings: K66-45, 24 h; method in brief: as §1
[10] = test system: Klebsiella pneumoniae; assay: Antibacterial activity against multidrug-resistant Klebsiella pneumoniae 50625602 producing oxcillinase-245 cultured in MHB medium assessed as reduction in bacterial growth incubated for 24 hrs by microdilution susceptibility test; assay type: functional; settings: Klebsiella pneumoniae, 50625602, 24 h; method in brief: as §1
[11] = test system: Enterococcus faecium; assay: Antibacterial activity against multidrug-resistant Enterococcus faecium TUH50-22 cultured in BHIB medium assessed as reduction in bacterial growth incubated for 24 hrs by microdilution susceptibility test; assay type: functional; settings: TUH50-22, 24 h
Method in brief: (§2)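 Enterococci grown in Brain Heart Infusion broth, otherwise broth microdilution per CLSI M07-A9 (modified). Concentrated DMSO stocks kept at r.t. and diluted in double-distilled water, final DMSO <1%. Inoculum 1–1.2 x 10⁶ cells/mL mixed 1:1 with compound. 37 °C, 24 h, four parallels. OD₆₀₀ read-out, lowest concentration with no growth.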

[12] = test system: Pseudomonas aeruginosa; assay: Antibacterial activity against multidrug-resistant Pseudomonas aeruginosa K34-73 producing Verona integron encoded metallo beta-lactamse-4 cultured in MHB medium assessed as reduction in bacterial growth incubated for 24 hrs by microdilution susceptibility test; assay type: functional; settings: K34-73, 24 h; method in brief: as §1
[13] = test system: Pseudomonas aeruginosa; assay: Antibacterial activity against multidrug-resistant Pseudomonas aeruginosa K34-7 producing Verona integron encoded metallo beta-lactamse-2 cultured in MHB medium assessed as reduction in bacterial growth incubated for 24 hrs by microdilution susceptibility test; assay type: functional; settings: K34-7, 24 h; method in brief: as §1
[14] = test system: Escherichia coli; assay: Antibacterial activity against multidrug-resistant Escherichia coli 50739822 producing New Delhi metallo-beta-lactamase-1 cultured in MHB medium assessed as reduction in bacterial growth incubated for 24 hrs by microdilution susceptibility test; assay type: functional; settings: Escherichia coli, 50739822, 24 h; method in brief: as §1
[15] = test system: HepG2; assay: Cytotoxicity against human HepG2 cells assessed as reduction in cell viability incubated for 4 hrs by CellTiter 96 Aqueous One Solution Reagent based assay; settings: HepG2, 4 h
Method in brief: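 HepG2 and MRC-5 cells seeded at 35 000 and 15 000 cells/well respectively, then held overnight at 37 °C, 5% CO₂. Compounds in serum-free MEM Earle's applied for 4 h. MTS reagent (CellTiter 96 AQueous One) added for a further 1 h, absorbance read at 485 nm. Survival expressed relative to medium (negative) and Triton X-100 (positive) controls.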

[16] = test system: Enterococcus faecium; assay: Antibacterial activity against multidrug-resistant Enterococcus faecium 50901530 cultured in BHIB medium assessed as reduction in bacterial growth incubated for 24 hrs by microdilution susceptibility test; assay type: functional; settings: Enterococcus faecium, 50901530, 24 h; method in brief: as §2
[17] = test system: Escherichia coli; assay: Antibacterial activity against multidrug-resistant Escherichia coli 50579417 producing oxcillinase-48 cultured in MHB medium assessed as reduction in bacterial growth incubated for 24 hrs by microdilution susceptibility test; assay type: functional; settings: Escherichia coli, 50579417, 24 h; method in brief: as §1
[18] = Aqueous solubility of the compound in DMSO; assay type: physicochemical

| Structure (SMILES) | MIC [1] [mg/L] | MIC [2] [mg/L] | MIC [3] [mg/L] | MIC [4] [mg/L] | MIC [5] [mg/L] | MIC [6] [mg/L] | MIC [7] [mg/L] | MIC [8] [mg/L] | MIC [9] [mg/L] | MIC [10] [mg/L] | MIC [11] [mg/L] | MIC [12] [mg/L] | MIC [13] [mg/L] | MIC [14] [mg/L] | EC50 [15] [mg/L] | MIC [16] [mg/L] | MIC [17] [mg/L] | solubility [18] |
| --- | --- | --- | --- | --- | --- | --- | --- | --- | --- | --- | --- | --- | --- | --- | --- | --- | --- | --- |
| N=C(N)NCCNC(=O)C(CNC(=N)N)(Cc1cc(Br)cc(Br)c1)Cc1cc(Br)cc(Br)c1 | 8 (≈ 11.3 µM) | 2 (≈ 2.81 µM) | 8 (≈ 11.3 µM) | 16 (≈ 22.5 µM) | 16 (≈ 22.5 µM) | 2 (≈ 2.81 µM) | 2 (≈ 2.81 µM) | 16 (≈ 22.5 µM) | 16 (≈ 22.5 µM) | 16 (≈ 22.5 µM) | 2 (≈ 2.81 µM) | 16 (≈ 22.5 µM) | 16 (≈ 22.5 µM) | 8 (≈ 11.3 µM) | > 64 | 4 (≈ 5.63 µM) | 8 (≈ 11.3 µM) | – |
| N=C(N)NCCNC(=O)C(CNC(=N)N)(Cc1cc(C(F)(F)F)cc(C(F)(F)F)c1)Cc1cc(C(F)(F)F)cc(C(F)(F)F)c1 | 4 (≈ 5.99 µM) | 8 (≈ 12 µM) | 16 (≈ 24 µM) | > 32 | > 32 | 8 (≈ 12 µM) | 4 (≈ 5.99 µM) | > 32 | > 32 | > 32 | 4 (≈ 5.99 µM) | 16 (≈ 24 µM) | 32 (≈ 47.9 µM) | 32 (≈ 47.9 µM) | > 64 | 4 (≈ 5.99 µM) | 32 (≈ 47.9 µM) | – |
| NCCNCC(CN)(Cc1cc(C(F)(F)F)cc(C(F)(F)F)c1)Cc1cc(C(F)(F)F)cc(C(F)(F)F)c1 | 4 (≈ 7.02 µM) | 8 (≈ 14 µM) | 8 (≈ 14 µM) | 8 (≈ 14 µM) | 8 (≈ 14 µM) | 8 (≈ 14 µM) | 8 (≈ 14 µM) | 8 (≈ 14 µM) | 8 (≈ 14 µM) | 8 (≈ 14 µM) | 4 (≈ 7.02 µM) | 32 (≈ 56.2 µM) | 32 (≈ 56.2 µM) | 8 (≈ 14 µM) | 7 (≈ 12.3 µM) | 8 (≈ 14 µM) | 8 (≈ 14 µM) | – |
| NCCNCC(CN)(Cc1ccccc1Br)Cc1ccccc1Br | 16 (≈ 35.1 µM) | 16 (≈ 35.1 µM) | 16 (≈ 35.1 µM) | 16 (≈ 35.1 µM) | 16 (≈ 35.1 µM) | 8 (≈ 17.6 µM) | 8 (≈ 17.6 µM) | 16 (≈ 35.1 µM) | 16 (≈ 35.1 µM) | 16 (≈ 35.1 µM) | 16 (≈ 35.1 µM) | 32 (≈ 70.3 µM) | 32 (≈ 70.3 µM) | 16 (≈ 35.1 µM) | 18 (≈ 39.5 µM) | 16 (≈ 35.1 µM) | 16 (≈ 35.1 µM) | – |
| N#CC(Cc1cc(C(F)(F)F)cc(C(F)(F)F)c1)(Cc1cc(C(F)(F)F)cc(C(F)(F)F)c1)C(=O)NCCN | 32 (≈ 55.2 µM) | 32 (≈ 55.2 µM) | > 32 | > 32 | > 32 | 32 (≈ 55.2 µM) | > 32 | > 32 | > 32 | > 32 | 8 (≈ 13.8 µM) | > 32 | > 32 | > 32 | 20 (≈ 34.5 µM) | 16 (≈ 27.6 µM) | > 32 | Soluble |
| NCCNCC(CN)(Cc1cc(Br)cc(Br)c1)Cc1cc(Br)cc(Br)c1 | 4 (≈ 6.52 µM) | 4 (≈ 6.52 µM) | 8 (≈ 13 µM) | 16 (≈ 26.1 µM) | 16 (≈ 26.1 µM) | 8 (≈ 13 µM) | 4 (≈ 6.52 µM) | 8 (≈ 13 µM) | 8 (≈ 13 µM) | 16 (≈ 26.1 µM) | 4 (≈ 6.52 µM) | 16 (≈ 26.1 µM) | 16 (≈ 26.1 µM) | 8 (≈ 13 µM) | 12 (≈ 19.6 µM) | 4 (≈ 6.52 µM) | 16 (≈ 26.1 µM) | – |
